According to ChEMBL document CHEMBL1148987, “Antimycobacterial coumarins from the sardinian giant fennel (Ferula communis)” (2004):
Values after ≈ are worked out from the molar mass of the structure shown.

Columns and labels:
Format in all cases: functional
[1] = tested on: Mycolicibacterium smegmatis; test: Antimycobacterial activity against Mycobacterium smegmatis ATCC 14468 after 72 hrs by MTT assay; details: ATCC 14468, 72 h
Method in brief: (§1)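 Standard broth microdilution MIC in Ca2+/Mg2+-adjusted Mueller-Hinton broth; strains kept on Columbia blood agar with 5% defibrinated horse blood. DMSO stocks diluted into MHB, 2-fold series with final range […]. Inoculum from 0.5 McFarland standard in saline, final 5 × 10^5 cfu/mL; 37 °C for 72 h. Growth read by MTT (20 min, 37 °C, blue = growth); MIC = lowest concentration with no growth.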

Mycolicibacterium phlei = test: Antimycobacterial activity against Mycobacterium phlei ATCC 11758 after 72 hrs by MTT assay; details: ATCC 11758, 72 h; method in brief: as §1
Mycolicibacterium aurum = test: Antimycobacterial activity against Mycobacterium aurum after 120 hrs by MTT assay
Method in brief: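 Broth microdilution MIC in Ca2+/Mg2+-adjusted Mueller-Hinton broth; strain maintained on Columbia blood agar with 5% defibrinated horse blood. Compounds dissolved in DMSO, diluted into MHB, 2-fold serial dilutions giving final 512 to 1 μg/mL. Inoculum from 0.5 McFarland in saline, final 5 × 10^5 cfu/mL. Incubated 37 °C, 120 h. MTT added, 20 min at 37 °C; blue indicates growth; MIC = lowest concentration without growth.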

[2] = tested on: Mycolicibacterium fortuitum; test: Antimycobacterial activity against Mycobacterium fortuitum ATCC 6841 after 72 hrs by MTT assay; details: ATCC 6841, 72 h; method in brief: as §1

Compound	MIC [1]	MIC (Mycolicibacterium phlei)	MIC (Mycolicibacterium aurum)	MIC [2]
CC(C)=CCC/C(C)=C/CC/C(C)=C/Cc1c(O)c2ccccc2oc1=O	0.5 µg/mL (≈ 1.36 µM)	2 µg/mL (≈ 5.46 µM)	2 µg/mL (≈ 5.46 µM)	2 µg/mL (≈ 5.46 µM)
CCCCCCCCCc1c(O)c2ccccc2oc1=O				3.5 µg/mL (≈ 12.1 µM)
C/C(=C\CC/C(C)=C/Cc1c(O)c2ccccc2oc1=O)CC/C=C(\C)COC(=O)c1ccccc1	2 µg/mL (≈ 4.11 µM)	2 µg/mL (≈ 4.11 µM)	8 µg/mL (≈ 16.4 µM)	16 µg/mL (≈ 32.9 µM)
C/C(=C\CC/C(C)=C/CC/C(C)=C/Cc1c(O)c2ccccc2oc1=O)CO	16 µg/mL (≈ 41.8 µM)	16 µg/mL (≈ 41.8 µM)	32 µg/mL (≈ 83.7 µM)	64 µg/mL (≈ 167 µM)
CC(=O)OC/C(C)=C/CC/C(C)=C/CC/C(C)=C/Cc1c(O)c2ccccc2oc1=O	8 µg/mL (≈ 18.8 µM)	8 µg/mL (≈ 18.8 µM)	16 µg/mL (≈ 37.7 µM)	32 µg/mL (≈ 75.4 µM)
CC[C@@H](CO)NCCN[C@@H](CC)CO [ETHAMBUTOL]	0.5 µg/mL (≈ 2.45 µM)	2 µg/mL (≈ 9.79 µM)	0.5 µg/mL (≈ 2.45 µM)	8 µg/mL (≈ 39.2 µM)
NNC(=O)c1ccncc1 [ISONIAZID]	1 µg/mL (≈ 7.29 µM)	4 µg/mL (≈ 29.2 µM)	2 µg/mL (≈ 14.6 µM)	0.5 µg/mL (≈ 3.65 µM)
